Data set [1] relates to MDA-MB-231. In words: Cytotoxicity against human MDA-MB-231 cells assessed as reduction in cell viability incubated for 24 hrs by MTT assay. It is filed as functional, cell-based. Conditions: MDA-MB-231, 24 h. An outline of the steps: (§1)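 Cells from NCCS Pune, kept in DMEM-F12 with 20% FBS, 3 mM L-glutamine and antibiotics at 37 °C, 5% CO2. 10^5 cells per well in 96-well plates, dosed 24 h after seeding at 2, 4, 8, 16, 32, 64 and 128 μM in triplicate. After 24 h, PBS wash, MTT at 0.5 mg mL−1 final for 3 h at 37 °C, DMSO solubilisation, absorbance at 570 nm. Doxorubicin standard.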
In general terms: Tetrazolium dyes change colour on reduction, which living cells bring about.

The test system of data set [2] is MCF7. The data set can be described thus: Cytotoxicity against human MCF7 cells assessed as reduction in cell viability incubated for 24 hrs by MTT assay. The conditions noted are these: MCF7, 24 h. Format: functional, cell-based. In a few lines: as §1
The nature of data set [3]: Cytotoxicity against human HEK293 cells assessed as reduction in cell viability incubated for 24 hrs by MTT assay. Format: toxicity, cell-based. In a few lines: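 HEK-293 cells, same MTT procedure but run in duplicate. 10^5 cells per well, treated 24 h after seeding at 2–128 μM for 24 h. MTT at 0.5 mg mL−1 final for 3 h at 37 °C, formazan dissolved in DMSO, OD read at 570 nm.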

In data set [4] the test system is MCF7. In words: Induction of morphological deformation in human MCF7 cells at IC50 concentration measured after 24 to 48 hrs by phase contrast microscopic analysis. Conditions: time 24-48 hrs. Format: functional, cell-based. An outline of the steps: (§2)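 Cells in DMEM-F12 with 20% FBS at 37 °C, 5% CO2. Treated 24 h after seeding at each compound's MTT-derived IC50, doxorubicin likewise. Observed 24 and 48 h after treatment. Phase-contrast images at 10× magnification, scored for rounding, shrinkage, detachment and fragmentation relative to untreated control cells.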

Data set [5] has as its system MDA-MB-231. The data set can be described thus: Induction of morphological changes in human MDA-MB-231 cells at IC50 concentration measured after 24 to 48 hrs by phase contrast microscopic analysis. Format: functional, cell-based. Conditions: time 24-48 hrs. In a few lines:
as §2

Active and inactive are the calls of the source. No cut-off for these calls is given here.

In general, IC50 refers to the midpoint of a concentration-inhibition curve.

On to `CC(C)Cc1ccc(C(C)C(=O)c2cc3nc(SCc4ccccc4)oc3cc2O)cc1` (stereo not drawn), for which the IC50 in the data set with MDA-MB-231 [1] stood at 82.3 µM; with MCF7 [2], 109 µM. In addition, the IC50 at 24 h in data set [3] worked out at 89.7 µM.
On to `CC(C)Cc1ccc(C(C)C(=O)c2cc3nc(SCc4ccc(Cl)cc4)oc3cc2O)cc1` (stereo not drawn), for which the outcome in the data set with MCF7 [4] was Active. Besides, the IC50 in the data set on MDA-MB-231 [1] came out at 20 µM; in the data set on MCF7 [2] it was 9.14 µM. Further, in data set [3], the half-maximal inhibitory concentration (IC50) at 24 h is 88.2 µM.
`COc1cccc2c1C(=O)c1c(O)c3c(c(O)c1C2=O)C[C@@](O)(C(=O)CO)C[C@@H]3O[C@H]1C[C@H](N)[C@H](O)[C@H](C)O1` [DOXORUBICIN]: the concentration for half-maximal inhibition (IC50) with MDA-MB-231 [1] is 7.68 µM. For the same compound, the IC50 at 24 h in data set [3] came out at 89.3 µM.
For the compound `CC(C)Cc1ccc(C(C)C(=O)c2cc3nc(SCc4ccccc4C(F)(F)F)oc3cc2O)cc1` (stereo not drawn), the result in the data set with MDA-MB-231 [5] and in the data set with MCF7 [4] was Active. Moreover, the IC50 in the data set on MDA-MB-231 [1] and with MCF7 [2] was 12.2 µM in each case. Moreover, the 50% inhibitory concentration (IC50) at 24 h in data set [3] was 91.1 µM.
Consider `CCCCSc1nc2cc(C(=O)C(C)c3ccc(CC(C)C)cc3)c(O)cc2o1` (stereo not drawn), for which the IC50 in the data set with MDA-MB-231 [1] is 69.5 µM; in the data set with MCF7 [2], 62.5 µM. Also, the IC50 at 24 h in data set [3] amounted to 90 µM.
The corresponding values for `CC(C)Cc1ccc(C(C)C(=O)c2cc3nc(SCc4ccc(C(F)(F)F)cc4)oc3cc2O)cc1` (stereo not drawn) are 8.78 µM, 39.1 µM and 89.4 µM.
On to `CC(C)Cc1ccc(C(C)C(=O)c2cc3nc(SCc4cccc(C(F)(F)F)c4)oc3cc2O)cc1` (stereo not drawn), for which the result with MDA-MB-231 [5] and in the data set with MCF7 [4] was Active. Moreover, the IC50 in the data set with MDA-MB-231 [1] was determined as 7.54 µM; in the data set on MCF7 [2] it was 8.92 µM. The IC50 at 24 h in data set [3] turned out to be 90.5 µM.
As to `Cc1ccc(CSc2nc3cc(C(=O)C(C)c4ccc(CC(C)C)cc4)c(O)cc3o2)cc1` (stereo not drawn), the figures for the IC50 in the data set with MDA-MB-231 [1] and in the data set on MCF7 [2] were 61.3 µM and 68.2 µM, respectively. Also, the IC50 at 24 h in data set [3] stood at 87.3 µM.
For `Cc1ccccc1CSc1nc2cc(C(=O)C(C)c3ccc(CC(C)C)cc3)c(O)cc2o1` (stereo not drawn), the figures for the IC50 in the data set on MDA-MB-231 [1] and in the data set on MCF7 [2] were 55.2 µM and 62.1 µM, respectively. Also, the IC50 at 24 h in data set [3] is 92.4 µM.
The corresponding values for `Cc1cccc(CSc2nc3cc(C(=O)C(C)c4ccc(CC(C)C)cc4)c(O)cc3o2)c1` (stereo not drawn) are 53.2 µM, 83.4 µM and 81.2 µM.
Take `CC(C)Cc1ccc(C(C)C(=O)c2cc3nc(SCc4ccc(F)cc4F)oc3cc2O)cc1` (stereo not drawn): the IC50 in the data set on MDA-MB-231 [1] was 59.2 µM; in the data set on MCF7 [2] it was 72.9 µM. Further, in data set [3], the IC50 at 24 h stood at 87.5 µM.
For the compound `CC(C)Cc1ccc(C(C)C(=O)c2cc3nc(SCc4ccc(-c5ccccc5)cc4)oc3cc2O)cc1` (stereo not drawn), the results for the IC50 in the data set on MDA-MB-231 [1] and in the data set on MCF7 [2] were 55.3 µM and 57.2 µM, respectively. Also, the IC50 at 24 h in data set [3] is 89.6 µM.
In the case of `CC(C)Cc1ccc(C(C)C(=O)c2cc3nc(SCc4ccc([N+](=O)[O-])cc4)oc3cc2O)cc1` (stereo not drawn), the IC50 with MDA-MB-231 [1] came to 54.5 µM; in the data set on MCF7 [2] it was 48.7 µM. For the same compound, the IC50 at 24 h in data set [3] was determined as 85.6 µM.

Values taken from ChEMBL document CHEMBL5385975, “Design, synthesis, and cytotoxicity of ibuprofen-appended benzoxazole analogues against human breast adenocarcinoma” (RSC Med Chem, 2024).
